HCT116 PTEN-null: growth suppressors of cells with PTEN tumor suppressor deletion; actives 1.2% (n = 140,000); HCT116 PTEN-null viability, CellTiter-Glo, 60 h; active compounds read low; viability, % at 10 µM;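 active means viability at or below a set limit, 4 SD under the median of all tested compounds, cut at about 3.7% in these data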;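 further: PTEN knockout HCT116 line with beta catenin targeted HCT116 as companion control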
Autophagy mod: modulators of autophagy; MEF GFP-LC3 puncta imaging; test concentration mostly 10 µM; calls only at 10 µM (by protocol); AID 463193; actives 0.98% (n = 190,000);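 active means percentage of spot-positive cells more than 3 SD above its plate mean, without a fluorescence outlier flag or 80% toxicity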;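 further: spot-positive cell cutoff set from DMSO-treated cells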
L major viab: inhibitors of Leishmania major promastigote growth. Leishmania major promastigotes, resazurin fluorescence viability. inhibition, % at 10 µM. actives 9% (n = 200,000). AID 1063; in the data active means inhibition above about 50%;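 further: promastigotes grown with compound for 44 hours at 28 °C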
bCat KO growth: beta-catenin-lacking colon tumor cell growth suppression | HCT116 beta-catenin knockout viability, CellTiter-Glo, 60 h; active compounds read low | viability, % at 10 µM | actives 1.5% (n = 140,000) | AID 818;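 active means viability at or under a set limit, the compound median less 4 SD, cut at about 6% in these data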;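 further: 0% = Hyamine 1622 control at 20 µM and 100% = untreated cell control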
Dynein transport: blocks dynein driven cargo transport along microtubules; 3617.4 mouse cells, GR-EGFP nuclear translocation imaging; test concentration mostly 20 µM; stimulated with dexamethasone, 1 µM; active compounds read low; z-score, hits read low; actives 0.47% (n = 220,000); AID 1381;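 active means plate z-score of nuclear minus cytoplasmic receptor signal below a set negative limit, without overly bright fluorescence or cell loss, cut at about -3.5 in these data, passing the limit was not always enough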;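 further: z-score of nuclear minus cytoplasmic ring GR-EGFP intensity difference per well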
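Buffer or medium – tet-free medium with charcoal-stripped serum · Signal – automated 10x imaging of fixed Hoechst-stained cells · Also added – dexamethasone agonist, 1.0 µM final, for 30 min · Incubation – induction 48 h, compound 1 h, agonist 30 min · Read-out – GR-EGFP nuclear translocation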
Active calls of the source: *; i = inactive; x = no result shown; + = active, no number. This is a sample that favours compounds with a hit; in the whole collection about 9.2% have one here.

SMILES	HCT116 PTEN-null	Autophagy mod	L major viab	bCat KO growth	Dynein transport
CC1(C)SC(=S)N(Cc2ccc3c(c2)OCO3)C1N(O)C(=O)NC1CCCCC1 (stereo not drawn)	84	i	82*	85	0.26
O=C(CSc1nnc(-c2cccnc2)n1C1CCCCC1)NC1CCCC1	82	+	-7	86	-0.54
COc1cc(/C=N/NC(=O)Cn2cnc3c2c(=O)n(C)c(=O)n3C)ccc1O	x	x	x	x	0.56
CC1(C(=O)NC2CCCCC2)CCC(=O)N1Cc1ccc2c(c1)OCO2 (stereo not drawn)	x	x	x	x	-2.8
O=C1/C(=C/c2ccc(C(=O)O)cc2)CCC/C1=C\c1ccc(C(=O)O)cc1	101	i	66*	94	-1.1
CCOC(=O)c1ccc(NC(=O)Cc2coc3cc4c(cc23)CCC4)cc1	81	i	92*	84	0.036
C#Cc1ccc(CN2CCN(Cc3ccsc3)C(CCO)C2)cc1 (stereo not drawn)	x	i	-4	x	-0.51
CN(Cc1ccccc1)C(=O)C1CCCN(Cc2cccc(Cl)c2)C1 (stereo not drawn)	x	i	6	x	-0.31
CCCn1c(=N)n(CCOCCOCCn2c(=N)n(CCC)c3ccccc32)c2ccccc21	x	i	88*	x	-0.71
CNC(=S)N(CCc1ccc(OC)c(OC)c1)Cc1cc2c(C)cc(C)cc2[nH]c1=O	88	i	69*	86	-0.068
O=C(CC1CCCCC1)N1CCCC(c2nc(-c3ccc(S(=O)(=O)N4CCCC4)cc3)no2)C1 (stereo not drawn)	66	i	55*	70	0.65
CC1(C)Cc2c(C#N)c(N3CCN(C(=O)c4ccccc4)CC3)nc(-c3ccco3)c2CS1	86	i	2	90	-0.62
COc1ccc(NC(=S)NC(NC(=O)CCl)C(Cl)(Cl)Cl)c([N+](=O)[O-])c1 (stereo not drawn)	x	i	5	x	-0.21
O=C1c2ccccc2C2(c3ccc(F)cc3)NCCN12 (stereo not drawn)	x	i	58*	x	0.61
CNCC(O)COc1cccc(OC)c1 (stereo not drawn)	x	i	-3	x	-0.25
CCC(C)(C)n1nnnc1C(c1ccncc1)N1CCC(Cc2ccccc2)CC1 (stereo not drawn)	80	i	91*	94	1.9
CCC(C)NCC(=O)Nc1ccc(-c2nc3cc(NC(=O)CNC(C)CC)ccc3o2)cc1 (stereo not drawn)	0.8*	i	99*	0.6*	-1
O=C(Cn1c(NCCO)nc2ccccc21)N1CCN(Cc2ccccc2)CC1	x	i	11	x	-0.45
COc1ccc(F)cc1C(=O)C1CCCN(Cc2cccn2-c2ccccn2)C1 (stereo not drawn)	x	i	63*	x	-0.81
Cc1ccc2cc(C#N)c(NCCCNC(=O)C3CCCO3)nc2c1 (stereo not drawn)	84	i	6	96	0.46
CN1CCN(c2ccc(CNS(=O)(=O)c3ccc(Cl)cc3)cc2)CC1	x	x	x	x	-0.32
COc1cc(NS(=O)(=O)c2ccc(Br)cc2)c(OC)cc1NC(=O)c1ccco1	81	i	91*	81	0.45
C=CCN1C(=O)/C(=C/c2ccc(OC(C)=O)c(OCC)c2[N+](=O)[O-])SC1=S	x	i	91*	x	0.52
CCOC(=O)CSc1nnc(SCCN2C(=O)c3ccccc3C2=O)s1	109	i	-3	97	-0.77
O=C(CNC(=S)N(Cc1ccccc1)Cc1cccnc1)N1CCOCC1	x	i	-5	x	-0.46
SMILES	HCT116 PTEN-null	Autophagy mod	L major viab	bCat KO growth	Dynein transport
CCOC(=O)c1cccnc1SCC(=O)Nc1ccc(C)cc1	x	i	2	x	0.084
CN(CCc1ccccn1)C(=O)CCC1CCCN(C(=O)c2ccc3c(c2)OCCO3)C1 (stereo not drawn)	x	i	-2	x	-1.3
c1ccc(-c2ccc(OCCCn3cncn3)cc2)cc1	94	i	96*	126	-0.72
CC(=O)Nc1cc(C(=O)NCc2ccco2)ccc1Sc1ccc(F)cc1	108	i	5	97	-0.32
O=[N+]([O-])c1cccc(/C=N/Nc2cc(Cl)nc(-c3ccccc3)n2)c1	62	i	-1	78	-0.34
CC1CCN(c2ccc(/C=C(\C#N)c3nn(-c4ccccc4)c(N)c3C#N)cc2[N+](=O)[O-])CC1	76	i	95*	72	-1
O=C(Nc1nnc(-c2ccc(F)cc2)o1)c1cccc([N+](=O)[O-])c1	x	i	96*	x	-0.43
c1ccc2c(c1)ncn2-c1ccc(-c2ccnc3ncnn23)cc1	x	+	5	x	0.62
Cc1ccc(-c2noc(-c3cc(C(C)(C)C)nn3Cc3ccccc3)n2)cc1	x	x	x	x	2.1
CCOc1cccc(OCCCCN2CCOCC2)c1	94	i	93*	88	-0.096
S=C(NCc1ccc2c(c1)OCO2)NCc1ccc2c(c1)OCO2	91	i	7	98	1.7
CC(C)SC1=NC(C)(C)C=C(/C=C/c2c(Cl)cccc2Cl)N1	14	i	100*	14	-1
O=c1c2ccccc2nc(SCCN2CCCCC2)n1CCc1ccccc1	x	i	86*	x	0.76
Cc1ccc(-c2nc3ccccc3[nH]2)cc1NC(=O)c1ccc2c(c1)OCO2	77	i	35	76	-1.3
O=C(CC(=O)c1cccc([N+](=O)[O-])c1)Nc1ccccc1Cl	x	i	5	x	1
Cc1cccc(OC2CCN(Cc3c(C(=O)N4CCCC4)nc4ccccn34)CC2)c1	x	i	99*	x	0.86
O=C(c1ccccc1)c1nn(-c2ccc(Cl)cc2)c(=O)cc1C(F)(F)F	1.7*	i	34	2.2*	-0.59
Cc1cccc(NC(=S)NC2CCCCCC2)c1C	52	i	82*	56	-0.023
CC(C)CC(C(=O)OCC(=O)c1c(N)n(C)c(=O)n(C)c1=O)N1C(=O)c2ccccc2C1=O (stereo not drawn)	95	i	57*	97	-0.32
Clc1ccc(-c2c[n+]3c(n2-c2ccccc2)SCC3)cc1	x	i	97*	x	-0.24
CCOCCCNCc1ccc(OCc2ccccc2Cl)cc1	56	i	100*	58	-0.59
CC(C)CC(NC(=O)c1cccc(Cl)c1)C(=O)O (stereo not drawn)	x	i	15	x	-0.6
Cc1oc2c(cc(NS(=O)(=O)c3cccs3)c3ccccc32)c1C(=O)OC(C)C	80	i	2	78	0.51
CCCCn1c(=O)c(CCC(=O)OCC(=O)NC(=O)NCCOC)nc2ccccc21	x	i	8	x	0.88
COc1ccc2c(C)nc(Nc3nc(C)cc(=O)[nH]3)nc2c1	x	+	100*	x	-0.11
C=C(CO)C1Cc2cc(C(C)=O)ccc2O1 (stereo not drawn)	x	x	x	x	-0.28
CCOc1cc(CNc2ccc(OC)cc2)cc(Br)c1OCC(=O)NC(C)(C)C	31	i	100*	21	-0.091
COCC(=O)n1nc(-c2ccccc2)nc1NCc1ccc(N(C)C)cc1	x	i	-7	x	0.1
CC(=O)NC1CCN(C(=O)N2CCCC2)CC1	109	+	-4	102	1.7

Screens deposited in PubChem by several laboratories.
